According to ChEMBL document CHEMBL4052820, “RNA G-Quadruplexes in Kirsten Ras (KRAS) Oncogene as Targets for Small Molecules Inhibiting Translation” (J Med Chem, 2017):
The source made the active and inactive calls. The calls are words filed in the database; no cut-off is given here.

Assays:
Homo sapiens [1] = organism: Homo sapiens; assay: Stabilization of human KRAS utr-1 G-quadruplex RNA assessed as change in melting temperature at 4 ligand to RNA ratio after 1 hr in presence of 5 or 10 fold excess 21 mer RNA duplex by UV-visible spectrophotometer
Summary of the method: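 The utr-1 G4 RNA was UV-melted with ligand at ligand/G4 ratio r = 4, with a 5- or 10-fold excess of 21-mer RNA duplex added to test quadruplex-over-duplex competition.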

Cytomegalovirus = assay: Stabilization of CMV promoter lacking KRAS 5'-UTR G-quadruplex RNA transfected in human PANC1 cells assessed as inhibition of translation at 0.15 to 0.6 uM preincubated for 6 hrs followed by transfection measured after 48 hrs by dual-glo luciferase reporter gene assay; assay type: cell-based
Summary of the method: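 Renilla reporter pRL-CMV lacks the KRAS 5′-UTR. Panc-1 cells were pretreated 6 h, then cotransfected (10 ng) with 200 ng Firefly plasmid under a G4-mutated HRAS promoter. Dual-Glo was read after 48 h, expressed as Renilla/Firefly T/C × 100 versus untreated cells.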

[2] = Selectivity ratio of Kd for WC RNA hairpin (unknown origin) to Kd for human KRAS utr-z G-quadruplex RNA
Homo sapiens [3] = organism: Homo sapiens; assay: Stabilization of human KRAS utr-c G-quadruplex RNA assessed as change in melting temperature at 1 to 4 ligand to RNA ratio after 1 hr by UV-visible spectrophotometer
Summary of the method: (§1)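 UV-melting curves of the G4 RNA were recorded at 260 and 296 nm in a 0.5 cm cuvette, in 50 mM Tris-HCl pH 7.4, 100 mM KCl. Ligand was tested at ligand/G4 ratio r = 1, 2 and 4. ΔTM is the TM increase over RNA alone.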

PANC-1 [4] = assay: Induction of apoptosis in human PANC1 cells at 1.6 uM after 72 hrs by annexin V/propidium iodide staining-based flow cytometric method (reference value: 1.2%); assay type: functional
Summary of the method: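 Panc-1 cells were exposed to 1.6 μM compound for 72 h, stained with FITC-annexin V and propidium iodide, and apoptotic cells counted by flow cytometry.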

[5] = Selectivity ratio of Kd for WC RNA hairpin (unknown origin) to Kd for human KRAS utr-4 G-quadruplex RNA
PANC-1 [6] = assay: Downregulation of KRAS mRNA expression in human PANC1 cells at 1.6 uM after 6 to 24 hrs by qRT-PCR method relative to control; assay type: functional
Summary of the method: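 Panc-1 cells were seeded at 18 × 10^3/well and treated the next day. Total RNA was extracted 6 and 24 h later. cDNA was made with oligo-dT plus random hexamers and M-MLV reverse transcriptase (1 h, 37 °C). Multiplex probe qPCR measured KRAS against HPRT and β2-microglobulin (50 cycles: 10 s 95 °C, 60 s 58 °C).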

[7] = Selectivity ratio of Kd for WC RNA hairpin (unknown origin) to Kd for human KRAS utr-1 G-quadruplex RNA
[8] = Binding affinity to human KRAS utr-z G-quadruplex RNA by fluorescence titration method
Summary of the method: (§2)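 KD was obtained from fluorescence titrations of ligand with G4 RNA in 50 mM Tris-HCl, pH 7.4, 100 mM KCl.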

[9] = Binding affinity to human KRAS utr-4 G-quadruplex RNA by fluorescence titration method
Homo sapiens [10] = organism: Homo sapiens; assay: Stabilization of human KRAS utr-1 G-quadruplex RNA assessed as change in melting temperature at 1 to 4 ligand to RNA ratio after 1 hr by UV-visible spectrophotometer; summary of the method: as §1
PANC-1 [11] = assay: Induction of apoptosis in human PANC1 cells assessed as activation of caspase-3/7 at 0.8 to 1.6 uM; assay type: functional, cell-based
Summary of the method: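 Caspase-3/7 activity in treated Panc-1 cells was read with a homogeneous fluorogenic caspase-3/7 kit per the manufacturer.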

[12] = Drug uptake in cytoplasm of human PANC1 at 3 uM after 4 hrs by Syto-14 fluorescent dye-based confocal microscopic method; assay type: ADME
PANC-1 [13] = assay: Inhibition of metabolic activity in human PANC1 cells after 72 hrs by resazurin assay; assay type: functional, cell-based; settings: PANC-1, 72 h
Summary of the method: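 Panc-1 cells were seeded at 10 × 10^3/well, treated after 1 day, incubated 72 h, then assayed with resazurin for metabolic activity. IC50 was reported.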

Homo sapiens [14] = organism: Homo sapiens; assay: Stabilization of human KRAS 5'-UTR G-quadruplex RNA transfected in human PANC1 cells assessed as inhibition of translation at 0.07 to 0.33 uM preincubated for 6 hrs followed by transfection measured after 48 hrs by dual-glo luciferase reporter gene assay; assay type: cell-based
Summary of the method: (§3)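 Panc-1 cells (20 × 10^3) were treated the next day for 6 h. They were then transfected with jet-PEI using 10 ng Renilla reporter under the KRAS promoter including the 5′-UTR, plus 200 ng Firefly plasmid under a G4-mutated HRAS promoter. Dual-Glo luminescence was read 48 h later. Renilla/Firefly is given as T/C × 100 against untreated cells.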

Homo sapiens [15] = organism: Homo sapiens; assay: Stabilization of human KRAS 5'-UTR G-quadruplex RNA transfected in human PANC1 cells assessed as inhibition of translation at 0.3 to 1.6 uM preincubated for 6 hrs followed by transfection measured after 48 hrs by dual-glo luciferase reporter gene assay; assay type: cell-based; summary of the method: as §3
[16] = Binding affinity to human KRAS promoter G-quadruplex DNA by fluorescence titration method
Homo sapiens [17] = organism: Homo sapiens; assay: Stabilization of human KRAS 5'-UTR G-quadruplex RNA in human PANC1 cells assessed as inhibition of translation by measuring levels of KRAS protein at 1.6 uM after 48 hrs by Western blot method relative to control; assay type: cell-based; parameters: scale not given: the % may be the effect or the level left
Summary of the method: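 Panc-1 lysates (15 μg protein) were run on 12% SDS-PAGE and transferred to nitrocellulose. Membranes were blocked with 5% BSA in PBS-0.05% Tween and probed overnight at 4 °C with rabbit polyclonal anti-KRAS (1:250) and mouse anti-actin. HRP-conjugated secondaries were applied for 1 h, with chemiluminescent detection.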

PANC-1 [18] = assay: Inhibition of colony formation in human PANC1 cells at 0.25 to 0.5 uM after 18 days by methylene blue assay relative to control; assay type: functional
Summary of the method: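 Panc-1 cells were plated in 60 mm dishes with compound. After 18 days they were fixed and stained 10 min with 2.5% methylene blue in 50% ethanol. Colonies of more than 50 cells were counted.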

Homo sapiens [19] = organism: Homo sapiens; assay: Stabilization of human KRAS 5'-UTR G-quadruplex RNA at 3'-end of CMV promoter transfected in human PANC1 cells assessed as inhibition of translation preincubated for 6 hrs followed by transfection measured after 48 hrs by dual-glo luciferase reporter gene assay; assay type: cell-based
Summary of the method: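 Renilla reporter pRL-CMV-UTR carries the 192-nt KRAS 5′-UTR inserted downstream of the CMV promoter. Panc-1 cells were pretreated 6 h (0–1.6 μM), then cotransfected (10 ng) with 200 ng Firefly plasmid under a G4-mutated HRAS promoter. Dual-Glo was read after 48 h, expressed as Renilla/Firefly T/C × 100.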

[20] = Drug uptake in human PANC1 cells at 3 uM after 4 hrs by flow cytometric method; assay type: ADME, cell-based; settings: panc-1, 4 h
Summary of the method: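 Panc-1 cells were seeded at 5 × 10^4/well and exposed the next day to 3 μM compound for 4 h. Cells were trypsinized, resuspended in PBS and analysed at once by flow cytometry (488 nm excitation, FL3 680 nm, log scale), at least 10^4 cells per sample, gated on FSC/SSC.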

[21] = Binding affinity to WC RNA hairpin (unknown origin) by fluorescence titration method
[22] = Binding affinity to human KRAS utr-1 G-quadruplex RNA by fluorescence titration method; summary of the method: as §2
Homo sapiens [23] = organism: Homo sapiens; assay: Stabilization of human KRAS utr-z G-quadruplex RNA assessed as change in melting temperature at 1 to 4 ligand to RNA ratio after 1 hr by UV-visible spectrophotometer; summary of the method: as §1

| Structure (SMILES) | Selectivity ratio [2] | ΔTm (Homo sapiens [3]) | Activity (PANC-1 [4]) | Selectivity ratio [5] | Activity (PANC-1 [6]) | Selectivity ratio [7] | Kd [8] | Kd [9] | ΔTm (Homo sapiens [10]) | Activity (PANC-1 [11]) | Drug uptake [12] | IC50 (PANC-1 [13]) | inhibition (Homo sapiens [15]) | Kd [16] | Activity (Homo sapiens [17]) | Drug uptake [20] | Kd [21] | Kd [22] | ΔTm (Homo sapiens [23]) | further results |
| --- | --- | --- | --- | --- | --- | --- | --- | --- | --- | --- | --- | --- | --- | --- | --- | --- | --- | --- | --- | --- |
| NCCNc1c2c(c(NCCN)c3occc13)C(=O)c1ccccc1C2=O | 2 to 6 | < 32 °C | 32.5% | 2 to 6 | 50% | 2 to 6 | 251 nM | 96 nM | < 32 °C | Active | Active | 260 nM | Dose-dependent effect | 626 nM | < 10% | Active | 514 nM | 75 nM | < 32 °C | Activity (Homo sapiens [1]): Active; inhibition (Cytomegalovirus): inactive; inhibition (Homo sapiens [14]): Dose-dependent effect; inhibition (INH) (PANC-1 [18]): 80%; inhibition (Homo sapiens [19]): Dose-dependent effect |
| N=C(N)NCCNc1c2c(c(NCCNC(=N)N)c3occc13)C(=O)c1ccccc1C2=O |  |  |  |  | inactive |  |  |  |  | inactive | Active |  |  |  |  |  |  |  |  |  |
| N=C(N)NCCNc1c2c(c(NCCNC(=N)N)c3sccc13)C(=O)c1ccccc1C2=O |  |  |  |  | inactive |  |  |  |  | inactive |  |  |  |  |  |  |  |  |  |  |
| NCCNc1c2c(c(NCCN)c3sccc13)C(=O)c1ccccc1C2=O | 2 to 6 | < 20 °C | 20.6% | 2 to 6 | inactive | 2 to 6 | 294 nM | 83 nM | < 20 °C | Active |  | 900 nM | Dose-dependent effect | 278 nM | < 10% | Active | 482 nM | 91 nM | < 20 °C |  |
